Sampled rows, rich in hits. Any-hit rate of the full collection: about 2.3%.
TRPC4 act – activators of mouse TRPC4 channel, primary screen, Fluo4 calcium, HEK293 TRPC4beta/mu-opioid cells. AID 2237, 2010. hit rate 0.49% among 310,000. B-score at 10 µM. Fluo4 calcium fluorescence; stronger effect = higher value;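 active = B-score above 5 SD of library B-scores, and initial fluorescence ratio not above library mean plus 5 SD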;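 note: positive B-score marks a calcium rise read as TRPC4 activation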
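system = HEK293 cells stably co-expressing mouse TRPC4beta and mu-opioid receptor | schedule = Fluo4 dye loading 45 min at room temperature, 110 s recording | measure = B-scored integrated calcium fluorescence ratio | signal = Fluo4 calcium-sensitive dye fluorescence, kinetic, 1 Hz baseline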
TRPC6 inhibitor – mouse TRPC6 channel inhibitors, primary screen, cell-based, HEK293, membrane potential dye; AID 2553, 2010; ACh-evoked depolarization; stronger effect = lower value; hit rate 1.1% among 310,000; Short transient receptor potential channel 6 (Mus musculus), Q61143; B-score at 10 µM;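 active = B-score under library mean minus 3 SD, initial fluorescence not abnormally high, positive integrated signal ratio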;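 note: B-score derived from integrated fluorescence ratio over the kinetic read; more negative B-score means stronger inhibition of depolarization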
Target sequence (Q61143 whole entry, looked up): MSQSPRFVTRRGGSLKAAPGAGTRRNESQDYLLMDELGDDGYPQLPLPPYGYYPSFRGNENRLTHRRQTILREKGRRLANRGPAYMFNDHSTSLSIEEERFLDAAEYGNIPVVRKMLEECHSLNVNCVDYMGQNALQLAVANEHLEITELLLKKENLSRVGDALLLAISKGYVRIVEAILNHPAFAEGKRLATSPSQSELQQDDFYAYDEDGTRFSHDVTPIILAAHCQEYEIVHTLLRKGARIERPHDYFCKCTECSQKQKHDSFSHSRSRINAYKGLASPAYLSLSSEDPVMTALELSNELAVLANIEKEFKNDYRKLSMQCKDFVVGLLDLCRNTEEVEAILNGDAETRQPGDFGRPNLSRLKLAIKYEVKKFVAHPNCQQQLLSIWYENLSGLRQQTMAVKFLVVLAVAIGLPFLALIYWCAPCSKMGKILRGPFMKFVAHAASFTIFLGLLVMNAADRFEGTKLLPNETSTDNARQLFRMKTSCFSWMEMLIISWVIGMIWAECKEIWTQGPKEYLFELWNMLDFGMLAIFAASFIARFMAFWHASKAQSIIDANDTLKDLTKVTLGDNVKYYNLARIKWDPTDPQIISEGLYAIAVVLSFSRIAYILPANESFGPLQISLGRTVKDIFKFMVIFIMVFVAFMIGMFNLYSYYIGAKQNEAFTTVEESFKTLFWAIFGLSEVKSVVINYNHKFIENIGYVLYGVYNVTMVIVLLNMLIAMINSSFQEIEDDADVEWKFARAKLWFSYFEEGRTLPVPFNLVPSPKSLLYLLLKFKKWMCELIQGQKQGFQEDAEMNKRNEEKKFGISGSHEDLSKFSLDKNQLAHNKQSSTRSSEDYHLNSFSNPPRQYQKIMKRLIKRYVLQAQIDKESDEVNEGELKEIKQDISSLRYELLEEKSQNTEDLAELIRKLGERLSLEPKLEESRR
TRPC6 act – mouse TRPC6 channel activators, primary screen, cell-based, HEK293, membrane potential dye | Short transient receptor potential channel 6 (Mus musculus), Q61143 | B-score at 10 µM | hit rate 0.13% among 310,000 | HEK293-TRPC6 membrane potential dye fluorescence; stronger effect = higher value | AID 2550, 2010;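 active = B-score of the integrated fluorescence ratio above library mean plus 3 SD, and starting fluorescence ratio within library mean plus 5 SD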;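 note: higher score means more depolarization so channel activation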
TRPC4 PAM – positive allosteric modulators of TRPC4, primary screen, cell-based, mouse TRPC4beta, HEK293 mu-opioid, Fluo-4 calcium; Short transient receptor potential channel 4 (Mus musculus), Q9QUQ5; DAMGO EC20, Fluo-4 Ca2+ flux; stronger effect = higher value; B-score at 10 µM; hit rate 0.42% among 310,000;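 active = B-score of calcium response area above 5 SD of library B-scores, with initial fluorescence ratio within 5 SD of library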;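 note: B-score of integrated fluorescence ratio over time as area under calcium response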
TRPC4 block – inhibitors of mouse TRPC4 channel, primary screen, Fluo4 calcium, HEK293 TRPC4beta/mu-opioid cells. B-score at 10 µM. hit rate 0.39% among 300,000. DAMGO-evoked Fluo4 calcium flux; stronger effect = lower value. Short transient receptor potential channel 4 (Mus musculus), Q9QUQ5;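 active = B-score over 3 SD under the library average, no early fluorescence shift, positive overall ratio signal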
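Assay system: TRPC4beta/mu-opioid receptor HEK293 cell line; compound dosing: single concentration per test compound; detection: Fluo4 Ca2+ flux fluorescence; evaluation: per-well B score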
TRPC4 sel inh 2 – second selectivity test of TRPC6 inhibitors: effect on mouse TRPC4; HEK293 TRPC4/MOR, membrane potential dye fluorescence; channel activated by saturating DAMGO dose; hit rate 42% among 920; AID 2776; inhibition, % at 10 µM; shares compounds with TRPC6 inhibitor;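 active = compounds whose fluorescence signal differed from control wells by over 3 SD, either direction, in both duplicate plates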
TRPC4 spec – mouse TRPC4 modulation by TRPC6 hits, confirmation, selectivity assay for TRPC6 inhibitor project, cell-based, HEK293 TRPC4/mu-opioid, membrane potential dye; hit rate 61% among 920; membrane potential fluorescence; shares compounds with TRPC6 inhibitor; activity change, negative = inhibition, % at 10 µM;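 active = rise or fall in signal beyond 3 SD of buffer-only wells in both replicate plates, either sign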;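 note: integrated kinetic ratio of fluorescence range over baseline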
HEK293 MPD ctr 2-1 – nonspecific membrane potential effects, parental HEK293, confirmation, counter-screen for TRPC6 inhibitor project, cell-based, second counter screen. AID 2779, 2010. shares compounds with TRPC6 inhibitor. parental HEK293 membrane potential dye fluorescence; maximal acetylcholine challenge after compound addition. hit rate 31% among 920. signal change vs control, % at 10 µM;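 active = membrane potential signal moving either way by over 3 SD of the maximum-effect control, in both duplicate plates, meaning non-specific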
HEK293 MPD ctr-1 – membrane potential modulation in parental HEK293, confirmation, counter-screen for TRPC6 inhibitor project, cell-based | shares compounds with TRPC6 inhibitor | parental HEK293 membrane potential dye fluorescence | membrane potential signal change, % at 10 µM | hit rate 60% among 920 | AID 2780, 2010;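 active = membrane potential signal shifting up or down by more than 3 SD of buffer-only wells, on both duplicate plates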
HEK293 MPD ctr-2 – parental HEK293 membrane potential modulation, confirmation, counter-screen for TRPC6 modulator project, cell-based; shares compounds with TRPC6 inhibitor; membrane potential dye fluorescence; membrane potential signal change, % at 10 µM; hit rate 51% among 2,400; AID 488924, 2010;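 active = membrane potential signal moves up or down beyond 5 SD from buffer-only wells, on both duplicate plates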
HEK293 MPD ctr 2-2 – second check of TRPC6 modulator effects in parental HEK293 cells; shares compounds with TRPC6 inhibitor; membrane potential dye fluorescence; after compound, maximal acetylcholine stimulation; inhibition, % at 10 µM; hit rate 14% among 2,400; AID 488926;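 active = membrane potential signal drops by more than 5 SD from the mean control signal, in both duplicate plates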;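 note: plate controls were acetylcholine ECmax control wells for no effect and buffer only wells for full effect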
TRPC4 ctr mod – TRPC4 modulation by TRPC6 hit compounds, confirmation, selectivity assay for TRPC6 modulator project, cell-based, HEK293 TRPC4/mu-opioid, membrane potential dye, mouse; shares compounds with TRPC6 inhibitor; membrane potential fluorescence; percent change from control (negative = decrease, positive = increase), % at 10 µM; hit rate 69% among 2,400;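 active = membrane potential signal moved up or down beyond 5 SD of buffer control wells, in both duplicate plates, actives on both sides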;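 note: plate controls were assay buffer wells for no effect and DAMGO maximal-effect wells for full effect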
TRPC4/MOR inh 2 – second selectivity test of TRPC6 modulators against mouse TRPC4 | shares compounds with TRPC6 inhibitor | HEK293 TRPC4/mu-opioid, membrane potential dye fluorescence; stimulated with maximal-effect DAMGO | inhibition, % at 10 µM | hit rate 55% among 2,400 | AID 488928;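 active = drop in membrane potential signal beyond 5 SD of the control wells in both duplicate plates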;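 note: TRPC4 counter screen for TRPC6 hits run under conditions tuned for TRPC6 not TRPC4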
TRPC6 inh conf – mouse TRPC6 channel inhibitors, confirmation, HEK293 cells, membrane potential dye, duplicate; shares compounds with TRPC6 inhibitor; ACh-evoked depolarization; inhibition, % at 10 µM; hit rate 43% among 3,300;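 active = fluorescence ratio falls more than 5 SD below the full-stimulation control mean, in both duplicate runs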;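 note: integrated fluorescence ratio of peak minus minimum over baseline after agonist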
TRPC6 act confirm – mouse TRPC6 channel activators, confirmation, HEK293 cells, membrane potential dye, duplicate; HEK293-TRPC6 membrane potential dye fluorescence, FDSS; hit rate 11% among 2,800; shares compounds with TRPC6 inhibitor; activation, % at 10 µM;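 active = ratio signal rise beyond 5 SD above unstimulated control wells' mean, seen in both duplicate runs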;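 note: plate controls were buffer EC0 wells for no effect and acetylcholine ECmax response for full effect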
Numbers without * were called inactive; i = inactive; . = no result given.

SMILES | TRPC4 act | TRPC6 inhibitor | TRPC6 act | TRPC4 PAM | TRPC4 block | HEK293 MPD ctr-2 | HEK293 MPD ctr 2-2 | TRPC4 ctr mod | TRPC4/MOR inh 2 | TRPC6 inh conf | TRPC6 act confirm | others
CCC1=Nc2cc(C(=O)N3CCCCC3)ccc2Sc2ccc(C)cc21 | i | i | i | i | i | . | . | . | . | . | .
Cc1ccc(S(=O)(=O)n2cnc(C)c2)cc1 | i | -8.2* | i | i | i | . | . | . | . | i | i | TRPC4 sel inh 2=i;TRPC4 spec=i;HEK293 MPD ctr 2-1=i;HEK293 MPD ctr-1=i
Cc1ccc2nc3c(cc(C(=O)NC4CCCCC4)c(=N)n3C3CCCCC3)c(=O)n2c1 | i | -7.8* | i | i | i | -132%* | i | -31%* | 43%* | 36%* | i
Cc1ccsc1C(=O)C1CCCN(Cc2cccn2-c2ccc(Cl)cn2)C1 (centres undefined) | i | -6* | i | i | i | i | i | i | 90%* | 54%* | .
Nc1c2c(nc3ccn(-c4ccccc4)c(=O)c13)CCCCC2 | i | -5.4* | i | i | i | -151%* | i | -28%* | 38%* | i | i
COc1ccc(C(=O)Nc2ccc(NC(=O)c3cc(OC)c(OC)c(OC)c3)cn2)cc1 | i | i | i | i | i | . | . | . | . | . | .
CN(CC(=O)Nc1ccc(F)c(F)c1F)C(=O)C1CCC1 | i | i | i | i | i | . | . | . | . | . | .
O=C(NCC1OCCc2ccccc21)c1cc(COc2c(F)cccc2F)on1 (centres undefined) | i | i | i | i | i | . | . | . | . | . | .
CC(/C=N/NC(=O)c1nnn(-c2nonc2N)c1C(C)C)=C\c1ccco1 | i | i | i | i | i | . | . | . | . | . | .
Cc1ccnc(SCCn2c(N3CCN(Cc4ccccc4)CC3)nc3c2c(=O)[nH]c(=O)n3C)n1 | i | -10* | i | i | i | -340%* | 71%* | -61%* | 57%* | 59%* | i
CCN(CC)CCNC(=O)c1ccc(NC(=O)c2cc(S(=O)(=O)N3CCCCC3)ccc2C)cc1 | i | -5.3* | i | i | i | i | 65%* | 10%* | i | 60%* | i
CC(C)(C)NCC(O)(c1ccc(Cl)cc1)c1ccc(Cl)cc1 | i | i | i | i | i | . | . | . | . | . | .
Cc1ccc(S(=O)(=O)N(CC(=O)N2CCOCC2)c2ccccc2F)cc1 | i | i | i | i | i | . | . | . | . | . | .
Cn1cc(C(=O)NS(=O)(=O)Nc2ccc(Br)cn2)c2ccccc21 | i | i | i | i | i | . | . | . | . | . | .
O=[N+]([O-])c1ccc(N=Nc2c(Cl)cc(O)cc2Cl)cc1 | i | -9.6* | i | i | i | . | . | . | . | 114%* | i | TRPC4 sel inh 2=27%*;TRPC4 spec=5.7%*;HEK293 MPD ctr 2-1=-26%*;HEK293 MPD ctr-1=i
C/C(=N\NC(=O)CSc1nc(C)[nH]c1[N+](=O)[O-])c1ccc(F)cc1 | i | i | i | i | i | . | . | . | . | . | .
Cc1cc(C(C)(C)C)oc1C(=O)OCC(=O)NC1CCCCC1 | i | -5.3* | i | i | i | i | i | 26%* | i | 53%* | .
COCCNC(=O)Cn1nc(-c2ccc(C)cc2)c2ccccc2c1=O | i | i | i | i | i | . | . | . | . | . | .
CCCCCCc1ccc(N2C[C@H](CCCCC)[C@@H](CC(=O)NCc3ccc(OC)cc3)C2=O)cc1 | i | i | 17* | i | i | 472%* | i | 84%* | i | i | 95%*
COc1ccc2nc(C3CCCCC3)c3c(c2c1)CCC3 | i | i | i | i | i | . | . | . | . | . | .
COc1cc(NC2=Nc3cccc4cccc2c34)cc(OC)c1OC | i | -5.1* | i | i | i | i | i | i | 32%* | i | i
O=C(COC(=O)c1ccccc1C(=O)N1CCN(c2ccccc2)CC1)Nc1ccccc1 | i | i | i | i | i | . | . | . | . | . | .
COc1ccc(C(C)=O)cc1CSc1nnc2c(Cl)cc(Cl)cn12 | i | -7* | i | i | i | -342%* | 65%* | -68%* | 72%* | 64%* | i
Cc1cc(C)c2cc3c(ccn3C3OC[C@H](O)[C@H](O)[C@H]3O)cc2n1 (some centres undefined) | i | -7.1* | i | i | i | i | i | -68%* | 34%* | i | i
CNC(=S)NNC(=O)c1cccn(Cc2ccc(Cl)cc2Cl)c1=O | i | i | i | i | i | . | . | . | . | . | .
CC[n+]1c(/C=C/Nc2ccccc2)oc2ccccc21 | i | -7.3* | i | i | i | -169%* | 76%* | -44%* | 82%* | 69%* | i

Assay outcomes: PubChem, Johns Hopkins Ion Channel Center
